Measured values published in ChEMBL document CHEMBL1131048, “Antiviral activities of methylated nordihydroguaiaretic acids. 1. Synthesis, structure identification, and inhibition of tat-regulated HIV transactivation” (J Med Chem, 1998).

How the values were obtained:
Conditions in all cases: Chlorocebus aethiops
COS-1 [1] = assay: Compound tested for inhibition of HIV Tat-regulated Transactivation in COS cells at a concentration of 30 uM.; assay type: functional
How it was run: (§1)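 COS cells in IMDM with 10% FBS, penicillin, streptomycin and Fungizone, 37 °C, 5% CO2, seeded in triplicate at ca. 1.5×10^5 cells/well and grown 24 h to 50% confluence. Calcium phosphate cotransfection with CMV-driven tat plasmid (0.20 µg/well) and HIV LTR-SEAP plasmid (0.40 µg/well) for 18 h. Compound then added in medium with 0.30% DMSO final, for 48 h.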

COS-1 [2] = assay: Inhibitory activity against HIV Tat-regulated Transactivation in COS cells.; assay type: functional, cell-based; how it was run: as §1
COS-1 [3] = assay: Compound tested for inhibition of HIV Tat-regulated Transactivation in COS cells at a concentration of 3 uM.; assay type: functional; how it was run: as §1
COS-1 [4] = assay: Compound tested for inhibition of HIV Tat-regulated Transactivation in COS cells at a concentration of 20 uM.; assay type: functional; how it was run: as §1
COS-1 [5] = assay: Compound tested for inhibition of HIV Tat-regulated Transactivation in COS cells at a concentration of 1 uM.; assay type: functional; how it was run: as §1
COS-1 [6] = assay: Compound tested for inhibition of HIV Tat-regulated Transactivation in COS cells at a concentration of 60 uM.; assay type: functional; how it was run: as §1
COS-1 [7] = assay: Compound tested for inhibition of HIV Tat-regulated Transactivation in COS cells at a concentration of 10 uM.; assay type: functional; how it was run: as §1
COS-1 [8] = assay: Compound tested for inhibition of HIV Tat-regulated Transactivation in COS cells at a concentration of 100 uM.; assay type: functional; how it was run: as §1

Question: With `COc1ccc(C[C@H](C)[C@H](C)Cc2ccc(OC)c(OC)c2)cc1O` (racemic) as the compound, how does the inhibition at 30 µM (COS-1 [1]) read?
Answer: 66%

Question: And the IC50 (COS-1 [2])?
Answer: 14.3 µM

Question: And the inhibition at 3 µM (COS-1 [3])?
Answer: 27%

Question: And the inhibition at 20 µM (COS-1 [4])?
Answer: 52%

Question: What about the inhibition at 1 µM (COS-1 [5]) of the same compound?
Answer: 16.5%

Question: What about the inhibition at 60 µM (COS-1 [6]) of the same compound?
Answer: 78.3%

Question: What about the inhibition at 10 µM (COS-1 [7]) of the same compound?
Answer: 41.7%

Question: What about the inhibition at 100 µM (COS-1 [8]) of the same compound?
Answer: 88.3%

Question: Which inhibition at 30 µM (COS-1 [1]) does the source give for `COc1ccc(C[C@@H](C)[C@@H](C)Cc2ccc(O)c(O)c2)cc1OC` (racemic) here?
Answer: 69.3%

Question: And the IC50 (COS-1 [2])?
Answer: 16.5 µM

Question: And the inhibition at 3 µM (COS-1 [3])?
Answer: 14.3%

Question: What about the inhibition at 20 µM (COS-1 [4]) of the same compound?
Answer: 59%

Question: And the inhibition at 1 µM (COS-1 [5])?
Answer: 12.5%

Question: And the inhibition at 60 µM (COS-1 [6])?
Answer: 87.7%

Question: And the inhibition at 10 µM (COS-1 [7])?
Answer: 20%

Question: What about the inhibition at 100 µM (COS-1 [8]) of the same compound?
Answer: 96%

Question: `COc1cc(C[C@H](C)[C@H](C)Cc2ccc(OC)c(OC)c2)ccc1O` (racemic) was tested. Which inhibition at 30 µM (COS-1 [1]) did it give?
Answer: 65%

Question: And the IC50 (COS-1 [2])?
Answer: 13.7 µM

Question: And the inhibition at 3 µM (COS-1 [3])?
Answer: 26.7%

Question: What about the inhibition at 20 µM (COS-1 [4]) of the same compound?
Answer: 50.5%

Question: What about the inhibition at 1 µM (COS-1 [5]) of the same compound?
Answer: 14.5%

Question: What about the inhibition at 60 µM (COS-1 [6]) of the same compound?
Answer: 76.3%

Question: And the inhibition at 10 µM (COS-1 [7])?
Answer: 45%

Question: And the inhibition at 100 µM (COS-1 [8])?
Answer: 87.7%

Question: `COc1ccc(C[C@@H](C)[C@@H](C)Cc2ccc(O)c(O)c2)cc1O` was tested. Which inhibition at 30 µM (COS-1 [1]) did it give?
Answer: 52%

Question: And the IC50 (COS-1 [2])?
Answer: 30.8 µM

Question: And the inhibition at 3 µM (COS-1 [3])?
Answer: 2.3%

Question: What about the inhibition at 20 µM (COS-1 [4]) of the same compound?
Answer: 27.5%

Question: And the inhibition at 1 µM (COS-1 [5])?
Answer: 5%

Question: What about the inhibition at 60 µM (COS-1 [6]) of the same compound?
Answer: 73.7%

Question: What about the inhibition at 10 µM (COS-1 [7]) of the same compound?
Answer: 5%

Question: What about the inhibition at 100 µM (COS-1 [8]) of the same compound?
Answer: 91.3%

Question: `COc1ccc(C[C@@H](C)[C@@H](C)Cc2ccc(OC)c(OC)c2)cc1OC` [TERAMEPROCOL] was tested. Which inhibition at 30 µM (COS-1 [1]) did it give?
Answer: 70%

Question: And the IC50 (COS-1 [2])?
Answer: 11.1 µM

Question: And the inhibition at 3 µM (COS-1 [3])?
Answer: 25.3%

Question: What about the inhibition at 20 µM (COS-1 [4]) of the same compound?
Answer: 61%

Question: What about the inhibition at 1 µM (COS-1 [5]) of the same compound?
Answer: 18.5%

Question: What about the inhibition at 60 µM (COS-1 [6]) of the same compound?
Answer: 78.7%

Question: What about the inhibition at 10 µM (COS-1 [7]) of the same compound?
Answer: 45%

Question: And the inhibition at 100 µM (COS-1 [8])?
Answer: 90.3%

Question: For `COc1ccc(C[C@@H](C)[C@@H](C)Cc2ccc(OC)c(O)c2)cc1O` [DIMETHYLNORDIHYDROGUARIERATE ACID], which inhibition at 30 µM (COS-1 [1]) is on record?
Answer: 52%

Question: And the IC50 (COS-1 [2])?
Answer: 29.9 µM

Question: What about the inhibition at 3 µM (COS-1 [3]) of the same compound?
Answer: 8.7%

Question: What about the inhibition at 20 µM (COS-1 [4]) of the same compound?
Answer: 38%

Question: What about the inhibition at 1 µM (COS-1 [5]) of the same compound?
Answer: 9.5%

Question: What about the inhibition at 60 µM (COS-1 [6]) of the same compound?
Answer: 70%

Question: And the inhibition at 10 µM (COS-1 [7])?
Answer: 19%

Question: And the inhibition at 100 µM (COS-1 [8])?
Answer: 85.7%

Question: `COc1cc(C[C@@H](C)[C@@H](C)Cc2ccc(O)c(O)c2)ccc1O` (racemic) was tested. Which inhibition at 30 µM (COS-1 [1]) did it give?
Answer: 56.3%

Question: What about the IC50 (COS-1 [2]) of the same compound?
Answer: 25 µM

Question: What about the inhibition at 3 µM (COS-1 [3]) of the same compound?
Answer: 7.3%

Question: And the inhibition at 20 µM (COS-1 [4])?
Answer: 38.5%

Question: And the inhibition at 1 µM (COS-1 [5])?
Answer: 9%

Question: And the inhibition at 60 µM (COS-1 [6])?
Answer: 83.3%

Question: What about the inhibition at 10 µM (COS-1 [7]) of the same compound?
Answer: 20.7%

Question: What about the inhibition at 100 µM (COS-1 [8]) of the same compound?
Answer: 92.3%

Question: `COc1cc(C[C@@H](C)[C@@H](C)Cc2ccc(O)c(OC)c2)ccc1O` [MESODIHYDROGUAIARETIC ACID] was tested. Which inhibition at 30 µM (COS-1 [1]) did it give?
Answer: 43%

Question: And the IC50 (COS-1 [2])?
Answer: 39 µM

Question: What about the inhibition at 3 µM (COS-1 [3]) of the same compound?
Answer: 10.3%

Question: What about the inhibition at 20 µM (COS-1 [4]) of the same compound?
Answer: 30.5%

Question: And the inhibition at 1 µM (COS-1 [5])?
Answer: 5.5%

Question: What about the inhibition at 60 µM (COS-1 [6]) of the same compound?
Answer: 63.7%

Question: What about the inhibition at 10 µM (COS-1 [7]) of the same compound?
Answer: 22.3%

Question: What about the inhibition at 100 µM (COS-1 [8]) of the same compound?
Answer: 73.7%
